Drawing on ChEMBL document CHEMBL3271938, “Podophyllotoxin analogs. 1. Synthesis and biological evaluation of certain trans-2-aryl-trans-6-hydroxymethyl-3-cyclohexenecarboxylic acid gamma-lactones as antimitotic agents” (1976), this text covers Activity for 13 molecules.

Assay [1] addresses T1, Tubulin (Bos taurus) (UniProt Q6B856+Q862L2+Q862F3). Kind of assay: Displacement of [3H]colchicine from bovine brain tubulin at 10 uM after 90 mins by liquid scintillation counting in presence of 10 uM [3H]colchicine.
Assay [2] deals with P815. Put plainly: Inhibition of colony formation in mouse P815 cells assessed as percentage of colony forming cell at 0.5 uM after 7 days by microscopic analysis relative to control. The class given is functional. Further details: scale not given: the % may be the effect or the level left. The procedure, abridged: (§1)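 P-815 mastocytoma cells, passaged in vitro, plated at 1 × 10^3 cells in 1.0 ml of 0.3% agar. Medium was McCoy's 5A with supplements, 10^-4 M dithiothreitol, 10% fetal calf and 5% horse serum. Compound came from a 1 mM stock in Me2SO/EtOH saline, diluted serially 1:10. Incubated 7 days at 37°C under 12% CO2/8% O2; colonies counted microscopically as % of control.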

Assay [3] addresses T1, Tubulin (Bos taurus). Kind of assay: Displacement of [3H]colchicine from bovine brain tubulin at 60 uM after 90 mins by liquid scintillation counting in presence of 10 uM [3H]colchicine.
The nature of assay [4]: Inhibition of colony formation in BDF1 mouse bone marrow cells assessed as percentage of colony forming cell at 50 uM after 7 days by microscopic analysis relative to control. The class given is functional. Also noted: scale not given: the % may be the effect or the level left. The gist of the method:
(§2)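 Femoral marrow from female BDF1 mice (8-12 weeks) was dispersed and 1 × 10^5 cells plated in 1.0 ml of 0.3% agar. Medium was McCoy's 5A with supplements, 10^-4 M dithiothreitol, 10% fetal calf and 5% horse serum, plus L-cell CSF. Compound came from a 1 mM stock in Me2SO/EtOH saline, diluted serially 1:10. Incubated 7 days at 37°C under 12% CO2/8% O2; colonies counted microscopically as % of control.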

Assay [5] has as its target T1, Tubulin (Bos taurus). Kind of assay: Displacement of [3H]colchicine from bovine brain tubulin at 40 uM after 90 mins by liquid scintillation counting in presence of 10 uM [3H]colchicine.
Assay [6] relates to P815. Kind of assay: Inhibition of colony formation in mouse P815 cells assessed as percentage of colony forming cell at 50 uM after 7 days by microscopic analysis relative to control. The class given is functional. Further details: scale not given: the % may be the effect or the level left. The procedure, abridged:
as §1

Assay [7] deals with P815. Kind of assay: Inhibition of colony formation in mouse P815 cells assessed as percentage of colony forming cell at 5 uM after 7 days by microscopic analysis relative to control. The class given is functional. Also noted: scale not given: the % may be the effect or the level left. The gist of the method:
as §1

A short description of assay [8]: Inhibition of colony formation in BDF1 mouse bone marrow cells assessed as percentage of colony forming cell at 5 uM after 7 days by microscopic analysis relative to control. The class given is functional. Further details: scale not given: the % may be the effect or the level left. The procedure, abridged: as §2
Assay [9] addresses T1, Tubulin (Bos taurus). Put plainly: Displacement of [3H]colchicine from bovine brain tubulin at 100 uM after 90 mins by liquid scintillation counting in presence of 10 uM [3H]colchicine.
The nature of assay [10]: Inhibition of colony formation in BDF1 mouse bone marrow cells assessed as percentage of colony forming cell at 0.5 uM after 7 days by microscopic analysis relative to control. The class given is functional. Further details: scale not given: the % may be the effect or the level left. The gist of the method:
as §2

Assay [11] addresses T1, Tubulin (Bos taurus). Put plainly: Displacement of [3H]colchicine from bovine brain tubulin at 50 uM after 90 mins by liquid scintillation counting in presence of 10 uM [3H]colchicine.
In assay [12] the target is T1, Tubulin (Bos taurus). Kind of assay: Displacement of [3H]colchicine from bovine brain tubulin at 20 uM after 90 mins by liquid scintillation counting in presence of […].
The target in assay [13] is T1, Tubulin (Bos taurus). Put plainly: Displacement of [3H]colchicine from bovine brain tubulin at 200 uM after 90 mins by liquid scintillation counting in presence of 10 uM [3H]colchicine.
Assay [14] can be described thus: Inhibition of colony formation in BDF1 mouse bone marrow cells assessed as percentage of colony forming cell at 5 nM after 7 days by microscopic analysis relative to control. The class given is functional. Also noted: scale not given: the % may be the effect or the level left. The gist of the method: as §2
Assay [15] deals with P815. Put plainly: Inhibition of colony formation in mouse P815 cells assessed as percentage of colony forming cell at 50 nM after 7 days by microscopic analysis relative to control. The class given is functional. Further details: scale not given: the % may be the effect or the level left. The procedure, abridged:
as §1

Assay [16] is described as follows: Inhibition of colony formation in BDF1 mouse bone marrow cells assessed as percentage of colony forming cell at 50 nM after 7 days by microscopic analysis relative to control. The class given is functional. Further details: scale not given: the % may be the effect or the level left. The gist of the method:
as §2

The subject of assay [17] is P815. Kind of assay: Inhibition of colony formation in mouse P815 cells assessed as percentage of colony forming cell at 5 nM after 7 days by microscopic analysis relative to control. The class given is functional. Also noted: scale not given: the % may be the effect or the level left. The gist of the method:
as §1

Each structure is given as a SMILES string.

As to `O=C1OC[C@@H]2[C@@H]1CC=C[C@@H]2c1ccc2c(c1)OCO2`, the Activity in assay [1] worked out at 17400 cpm; in [2], 100%; in [3] it was 15600 cpm; in [4] it was 166%; in [5], 16700 cpm; in assay [6] it was 169%. The Activity in assay [7] came out at 61%; in [8], 135%; in [9], 16700 cpm; in assay [10], 104%.

Consider `O=C1OC[C@H]2CC=C[C@H](c3ccc4c(c3)OCO4)[C@H]12`, for which the Activity in assay [1] stood at 16000 cpm; in assay [2], 101%; in assay [3] it was 18200 cpm; in assay [4] it was 170%; in assay [5], 20100 cpm; in assay [6], 143%. Further, the Activity in [7] was determined as 86%; in [8], 143%; in [9], 19600 cpm; in assay [10] it was 87%.

On to `COc1cc([C@H]2C=CC[C@@H]3C(=O)OC[C@H]32)cc(OC)c1OC`, for which the Activity in assay [2] was determined as 89%; in assay [11] it was 11900 cpm; in [12] it was 9070 cpm; in [4], 135%; in assay [6] it was 109%; in assay [7] it was 95%. Further, the Activity in [8] was determined as 74%; in assay [9] it was 11500 cpm; in [10], 90%; in [13] it was 8690 cpm.

Consider `COc1cc([C@H]2C=CC[C@@H]3C(=O)OC[C@@H]32)cc(OC)c1OC` (relative stereo), for which the Activity in assay [1] is 18500 cpm; in assay [2] it was 81%; in [3], 18400 cpm; in assay [4], 55%; in assay [5] it was 11600 cpm; in assay [6] it was 178%. The Activity in [7] was 89%; in assay [8] it was 73%; in assay [9], 18200 cpm; in assay [10], 75%.

Take `O=C1OC[C@H]2CC=C[C@H](c3ccc4c(c3)OCO4)[C@@H]12`: the Activity came to 17600 cpm in assay [1]; 89% in [2]; 17300 cpm in assay [3]; 115% in assay [4]; 17600 cpm in assay [5]; 138% in [6]. Moreover, the Activity in [7] stood at 112%; in assay [8], 105%; in assay [9], 12400 cpm; in assay [10], 97%.

For `O=C1OC[C@H]2CC=CC[C@@H]12`, the Activity in assay [1] came to 15800 cpm; in assay [2], 93%; in assay [3], 15900 cpm; in assay [4] it was 114%; in assay [5], 16800 cpm; in [6], 111%. The Activity in [7] is 69%; in [8], 103%; in [9], 14100 cpm; in [10] it was 106%.

On to `O=C1OC[C@H]2[C@@H]1CC=C[C@@H]2c1ccc2c(c1)OCO2`, for which the Activity in [1] worked out at 19000 cpm; in [2] it was 71%; in [3], 17000 cpm; in assay [4], 121%; in [5] it was 16700 cpm; in [6], 106%. Besides, the Activity in assay [7] came out at 98%; in assay [8] it was 105%; in [9] it was 17000 cpm; in assay [10], 103%.

For the molecule `O=C1OC[C@H]2[C@@H]1CC=C[C@@H]2c1ccccc1` (relative stereo), the Activity in assay [1] stood at 15800 cpm; in [3] it was 5380 cpm; in assay [5], 14800 cpm; in assay [9], 13100 cpm.

As for `COc1cc([C@@H]2c3cc4c(cc3[C@H](O)[C@H]3COC(=O)[C@H]23)OCO4)cc(OC)c1OC` [PODOFILOX], the Activity is listed as 0% in [2]; 95% in assay [14]; 0% in assay [15]; 1% in [16]; 91% in assay [17]; 0% in assay [10].

On to `COc1cc([C@H]2C=CC[C@@H]3COC(=O)[C@H]32)cc(OC)c1OC` (relative stereo), for which the Activity in [1] was determined as 17000 cpm; in assay [2], 84%; in assay [3], 14600 cpm; in [4], 75%; in assay [5], 15500 cpm; in assay [6], 9%. For the same molecule, the Activity in assay [7] is 42%; in assay [8] it was 105%; in assay [9], 15200 cpm; in assay [10], 35%.

In the case of `O=C1OC[C@H]2CC=C[C@H](c3ccccc3)[C@@H]12` (relative stereo), the Activity in [1] amounted to 1320 cpm; in [3], 13900 cpm; in assay [5], 12300 cpm; in [9] it was 13600 cpm.

Regarding `O=C1OC[C@H]2CC=C[C@H](c3ccccc3)[C@H]12`, the Activity in assay [1] was 12200 cpm; in assay [2], 74%; in assay [3] it was 18500 cpm; in assay [4] it was 107%; in [5], 15600 cpm; in assay [6] it was 93%. The Activity in assay [7] stood at 75%; in assay [8], 95%; in assay [9] it was 15500 cpm; in assay [10], 96%.

In the case of `O=C1OC[C@H]2CC=CC[C@H]12`, the Activity was 15500 cpm in assay [1]; 102% in assay [2]; 15200 cpm in assay [3]; 106% in assay [4]; 14900 cpm in assay [5]; 112% in assay [6]. The Activity stood at 95% in assay [7], 91% in assay [8], 14700 cpm in assay [9] and 102% in [10].
